Consider 5 molecules from ChEMBL document CHEMBL3244063, “Pharmacology on rat ileum of certain 2-substituted 3-(dimethylamino)-5,6-dimethoxyindenes related to 5,6-(methylenedioxy)indene calcium antagonists” (1978).

Assay [1] is filed under the species Rattus norvegicus. As to the kind of experiment: Antagonist activity at calcium channel in albino rat ileum assessed as inhibition of PGF-2alpha-induced spasmogenic action by measuring contraction of ileum at 10^-3 M preincubated for 3 mins followed by PGF-2alpha induction (reference value: 76 +/- 4%). The assay is classed as tissue-based. Also noted: scale not given: the % may be the effect or the level left.

The species entered for assay [2] is Rattus norvegicus. As to the kind of experiment: Agonist activity at calcium channel in albino rat ileum assessed as induction of spasmogenic action by measuring contraction of ileum at 10^-4 M measured for 3 mins relative to PGF-2alpha. The class given is tissue-based. An outline of the steps:
(§1)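 Isolated rat ileum strips in an organ bath, with a separate strip for each compound and concentration. A control contraction to PGF2α (3 × 10⁻⁷ M bath) or acetylcholine (10⁻⁶ M bath) is recorded, and the bath is washed three times. Contraction during the 3-min test-compound incubation, before spasmogen is added, is expressed as percent of the control spasmogen response. Mean ± SEM of four experiments.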

For assay [3], the species on record is Rattus norvegicus. As to the kind of experiment: Agonist activity at calcium channel in albino rat ileum assessed as induction of spasmogenic action by measuring contraction of ileum at 10^-3 M measured for 3 mins relative to PGF-2alpha. The assay is classed as tissue-based. In short, it runs like this: as §1
Assay [4] is filed under the species Rattus norvegicus. As to the kind of experiment: Antagonist activity at calcium channel in albino rat ileum assessed as inhibition of acetylcholine-induced spasmogenic action by measuring contraction of ileum at 10^-6 acetylcholine induction (reference value: 80 +/- 5%). The class given is tissue-based. Also on record: scale not given: the % may be the effect or the level left.

The species entered for assay [5] is Rattus norvegicus. As to the kind of experiment: Antagonist activity at calcium channel in albino rat ileum assessed as inhibition of acetylcholine-induced spasmogenic action by measuring contraction of ileum at 10^-5 acetylcholine induction (reference value: 80 +/- 5%). The assay is classed as tissue-based. Also noted: scale not given: the % may be the effect or the level left.

The species named for assay [6] is Rattus norvegicus. Description: Antagonist activity at calcium channel in albino rat ileum assessed as inhibition of acetylcholine-induced spasmogenic action by measuring contraction of ileum at 10^-4 acetylcholine induction (reference value: 80 +/- 5%). The class given is tissue-based. Also on record: scale not given: the % may be the effect or the level left.

For assay [7], the species on record is Rattus norvegicus. Description: Antagonist activity at calcium channel in albino rat ileum assessed as inhibition of acetylcholine-induced spasmogenic action by measuring contraction of ileum at 10^-3 acetylcholine induction (reference value: 80 +/- 5%). The assay is classed as tissue-based. Also noted: scale not given: the % may be the effect or the level left.

Assay [8] is filed under the species Rattus norvegicus. As to the kind of experiment: Agonist activity at calcium channel in albino rat ileum assessed as induction of spasmogenic action by measuring contraction of ileum at 10^-4 M measured for 3 mins relative to acetylcholine. The class given is tissue-based. An outline of the steps:
as §1

The species entered for assay [9] is Rattus norvegicus. As to the kind of experiment: Agonist activity at calcium channel in albino rat ileum assessed as induction of spasmogenic action by measuring contraction of ileum at 10^-3 M measured for 3 mins relative to acetylcholine. The class given is tissue-based. In short, it runs like this:
as §1

The species named for assay [10] is Rattus norvegicus. As to the kind of experiment: Agonist activity at calcium channel in albino rat ileum assessed as induction of spasmogenic action by measuring contraction of ileum at 10^-6 to 10^-5 M measured for 3 mins. The class given is tissue-based. In short, it runs like this:
as §1

The species named for assay [11] is Rattus norvegicus. As to the kind of experiment: Antagonist activity at calcium channel in albino rat ileum assessed as inhibition of PGF-2alpha-induced spasmogenic action by measuring contraction of ileum at 10^-6 M preincubated for 3 mins followed by PGF-2alpha induction (reference value: 76 +/- 4%). The assay is classed as tissue-based. Also on record: scale not given: the % may be the effect or the level left.

The species entered for assay [12] is Rattus norvegicus. Description: Antagonist activity at calcium channel in albino rat ileum assessed as inhibition of PGF-2alpha-induced spasmogenic action by measuring contraction of ileum at 10^-5 M preincubated for 3 mins followed by PGF-2alpha induction (reference value: 76 +/- 4%). The assay is classed as tissue-based. Also noted: scale not given: the % may be the effect or the level left.

For assay [13], the species on record is Rattus norvegicus. Description: Antagonist activity at calcium channel in albino rat ileum assessed as inhibition of PGF-2alpha-induced spasmogenic action by measuring contraction of ileum at 10^-4 M preincubated for 3 mins followed by PGF-2alpha induction (reference value: 76 +/- 4%). The class given is tissue-based. Also on record: scale not given: the % may be the effect or the level left.

In another assay the test system is Heart. Description: Positive inotropic activity in perfused rabbit heart assessed as increase in force of contraction at 10^-6 M relative to control. The assay is classed as functional, Oryctolagus cuniculus.

Each structure is given as a SMILES string. The source made the active and inactive calls. No cut-off for these calls is given here.

On to `CCCC1=Cc2cc(OC)c(OC)cc2C1N(C)C` (stereo not drawn), for which the Activity came out at 49.1% in the assay listed under Rattus norvegicus [1]; 80.7% in the assay filed under Rattus norvegicus [2]; 61.7% in the assay listed under Rattus norvegicus [3]; 104% in the assay filed under Rattus norvegicus [4]; 110% in the assay filed under Rattus norvegicus [5]; 96.6% in the assay filed under Rattus norvegicus [6]. Also, the Activity in the assay listed under Rattus norvegicus [7] amounted to 56.7%; in the assay listed under Rattus norvegicus [8], 42.7%; in the assay filed under Rattus norvegicus [9] it was 43.6%; in the assay filed under Rattus norvegicus [11] it was 104%; in the assay listed under Rattus norvegicus [12], 99.3%; in the assay listed under Rattus norvegicus [13], 99.7%. Also, the outcome in the assay listed under Rattus norvegicus [10] was inactive.
For the molecule `COc1cc2c(cc1OC)C(N(C)C)C(C)=C2` (stereo not drawn), the Activity in the assay listed under Rattus norvegicus [1] worked out at 124%; in the assay filed under Rattus norvegicus [2], 59.8%; in the assay listed under Rattus norvegicus [3] it was 119%; in the assay listed under Rattus norvegicus [4], 113%; in the assay listed under Rattus norvegicus [5], 113%; in the assay listed under Rattus norvegicus [6], 94.4%. The Activity was determined as 64% in the assay filed under Rattus norvegicus [7]; 20.6% in the assay listed under Rattus norvegicus [8]; 49.5% in the assay filed under Rattus norvegicus [9]; 111% in the assay filed under Rattus norvegicus [11]; 108% in the assay listed under Rattus norvegicus [12]; 113% in the assay listed under Rattus norvegicus [13]. The result in the assay filed under Rattus norvegicus [10] was inactive.
Turning to `CCCCC1=Cc2cc(OC)c(OC)cc2C1N(C)C` (stereo not drawn), the Activity in the assay filed under Rattus norvegicus [1] came out at 65.2%; in the assay filed under Rattus norvegicus [2] it was 37.1%; in the assay filed under Rattus norvegicus [3], 58.1%; in the assay listed under Rattus norvegicus [4], 104%; in the assay listed under Rattus norvegicus [5], 108%; in the assay filed under Rattus norvegicus [6], 78.6%. Further, the Activity was determined as 64.3% in the assay listed under Rattus norvegicus [7]; 25.3% in the assay filed under Rattus norvegicus [8]; 46.7% in the assay filed under Rattus norvegicus [9]; 101% in the assay filed under Rattus norvegicus [11]; 91.1% in the assay filed under Rattus norvegicus [12]; 60.5% in the assay filed under Rattus norvegicus [13]. The result in the assay filed under Rattus norvegicus [10] was inactive.
On to `CCC1=Cc2cc(OC)c(OC)cc2C1N(C)C` (stereo not drawn), for which the Activity in the assay listed under Rattus norvegicus [1] amounted to 62%; in the assay filed under Rattus norvegicus [2], 74.7%; in the assay filed under Rattus norvegicus [3], 77.3%; in the assay filed under Rattus norvegicus [4], 105%; in the assay filed under Rattus norvegicus [5] it was 105%; in the assay filed under Rattus norvegicus [6] it was 91.5%. Further, the Activity is 51.3% in the assay listed under Rattus norvegicus [7]; 28.9% in the assay filed under Rattus norvegicus [8]; 45.3% in the assay filed under Rattus norvegicus [9]; 98.7% in the assay listed under Rattus norvegicus [11]; 108% in the assay filed under Rattus norvegicus [12]; 110% in the assay listed under Rattus norvegicus [13]. In addition, in the assay filed under Rattus norvegicus [10], the outcome was inactive.
For `CCCC1=Cc2cc3c(cc2C1N(C)C)OCO3.Cl` (stereo not drawn), the Activity with Heart is reported as 36%.
